# Published values pooled from the literature.
# Protocols differ between the studies behind these lines.
# Target: Tyrosine-protein kinase receptor UFO (AXL, Homo sapiens, UniProt P30530)
# Residues used in one study (P30530 26-894): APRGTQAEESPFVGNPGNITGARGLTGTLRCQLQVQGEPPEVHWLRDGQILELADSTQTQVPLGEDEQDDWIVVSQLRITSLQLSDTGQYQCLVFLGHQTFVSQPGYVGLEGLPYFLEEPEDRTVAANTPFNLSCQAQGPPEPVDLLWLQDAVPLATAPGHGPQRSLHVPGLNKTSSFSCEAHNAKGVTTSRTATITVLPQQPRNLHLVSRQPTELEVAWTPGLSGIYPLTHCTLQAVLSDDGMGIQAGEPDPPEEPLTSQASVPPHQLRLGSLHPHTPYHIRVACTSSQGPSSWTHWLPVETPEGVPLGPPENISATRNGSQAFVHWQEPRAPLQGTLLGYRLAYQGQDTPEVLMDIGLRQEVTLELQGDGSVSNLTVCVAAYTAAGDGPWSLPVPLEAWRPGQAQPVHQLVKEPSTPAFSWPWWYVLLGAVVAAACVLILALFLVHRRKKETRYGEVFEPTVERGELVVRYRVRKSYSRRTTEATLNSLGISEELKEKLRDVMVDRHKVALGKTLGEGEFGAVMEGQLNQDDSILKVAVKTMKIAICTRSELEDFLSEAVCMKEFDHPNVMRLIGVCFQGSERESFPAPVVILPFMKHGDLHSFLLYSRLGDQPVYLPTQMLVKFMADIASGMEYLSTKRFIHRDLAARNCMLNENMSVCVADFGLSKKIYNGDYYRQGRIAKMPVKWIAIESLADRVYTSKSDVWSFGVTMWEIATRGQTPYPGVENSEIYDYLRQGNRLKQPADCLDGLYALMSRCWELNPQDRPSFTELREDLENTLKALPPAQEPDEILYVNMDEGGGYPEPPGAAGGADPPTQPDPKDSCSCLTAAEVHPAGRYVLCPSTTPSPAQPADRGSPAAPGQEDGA
Structure (SMILES),read-out,action,method,tested at,measurement,value
COc1ccc2[nH]c3c4[nH]c5ccc(OC)cc5c4c4c(c3c2c1)C(=O)NC4=O,binding,,competition with immobilised ligand,1 µM,remaining binding,30%
CCCCC(=O)Nc1ccc(-c2ccc3ncn(CCC)c(=O)c3c2)cn1,binding,,competition with immobilised ligand,0.5 µM,remaining binding,95%
CO[C@@H]1[C@H](N(C)C(=O)c2ccccc2)C[C@H]2O[C@]1(C)n1c3ccccc3c3c4c(c5c6ccccc6n2c5c31)C(=O)NC4,enzyme activity,inhibitor,,1 µM,inhibition,92%
N#Cc1ccc(NC(=O)Nc2ccccc2)cc1,cell-free assay,,competition with immobilised ligand,25 µM,remaining binding,100%
CNC(=O)c1ccccc1Nc1nc(Nc2ccc(CO)nc2)ncc1Cl,enzyme activity,inhibitor,,1 µM,remaining activity,2.06%
CC#CC(=O)N1CCC[C@H]1c1nc(-c2ccc(C(=O)Nc3ccccn3)cc2)c2c(N)nccn12,enzyme activity,inhibitor,,1 µM,inhibition,5%
COc1ccc2oc(-c3ccc4nc(N)oc4c3)c/c(=N\c3ccccc3NC(=O)CCN)c2c1,binding,,,1 µM,remaining binding,96%
C1=C/COCc2cc(ccc2OCCN2CCCC2)Nc2nccc(n2)-c2cccc(c2)COC/1,binding,,,0.1 µM,remaining binding,38%
CNC(=O)c1ccccc1Nc1nc(Nc2ccc(CO)cc2)ncc1Cl,enzyme activity,inhibitor,,1 µM,remaining activity,1.13%
CNS(=O)(=O)c1ccc(Nc2ncc(C(F)(F)F)c(N3CCC[C@](C)(O)C3)n2)c(C)c1,binding,,competition with immobilised ligand,1 µM,remaining binding,70%
CS(=O)(=NC#N)c1ccccc1Nc1nc(Nc2ccc(CO)nc2)ncc1Cl (centres unmarked),enzyme activity,inhibitor,,1 µM,remaining activity,14.9%
C[C@]1(O)CCCN(c2nc(Nc3ccc(S(=O)(=O)N[C@H]4CC[C@H](CN5CCN(c6ccc(C7CCC(=O)NC7=O)cc6F)CC5)CC4)cc3F)ncc2C(F)(F)F)C1 (some centres unmarked),binding,,competition with immobilised ligand,1 µM,remaining binding,40%
CS(=O)(=O)c1ccccc1Nc1nc(Nc2ccnc(CO)c2)ncc1Cl,enzyme activity,inhibitor,,1 µM,remaining activity,4.41%
Cc1ccc(NC(=O)c2ccnc(C(F)(F)F)c2)cc1-c1cc(OCCO)nc(N2CCOCC2)c1,binding,,competition with immobilised ligand,1 µM,remaining binding,90%
